Assay results as given in ChEMBL document CHEMBL3044585, “Potent in vivo antifungal activity against powdery mildews of pregnane glycosides from the roots of Cynanchum wilfordii” (J Agric Food Chem, 2011).
≈ marks a conversion by molar mass, not a printed value.

Legend:
Blumeria hordei [1] = assay: Antifungal activity against Blumeria graminis f. sp. hordei assessed as control of barley powdery mildew treated 1 day before inoculation; assay type: functional, organism-based
Summary of the method: (§1)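 One-day protective test on barley against powdery mildew: plants treated 1 day before inoculation, with Tween 20 solution alone as the untreated reference. Pots in randomized complete block design, three replicates per treatment, experiment run twice. Infected leaf area (%) scored; % control = 100[(A − B)/A], A = infection on Tween 20-sprayed leaves, B = infection on treated leaves; reported ± standard deviation.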

Blumeria hordei [2] = assay: Antifungal activity against Blumeria graminis f. sp. hordei assessed as control of barley powdery mildew at 16 ug/mL treated 1 day before inoculation; assay type: functional
Summary of the method: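 Barley plants in pots treated with sample in Tween 20 solution and inoculated 1 day later (protective assay). Randomized complete block design, three replicates per treatment, experiment run twice. Infected leaf area (%) scored. % control = 100[(A−B)/A], where A is the infection area on leaves sprayed with Tween 20 solution alone; reported ± standard deviation.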

Blumeria hordei [3] = assay: Antifungal activity against Blumeria graminis f. sp. hordei assessed as control of barley powdery mildew at 63 ug/mL treated 1 day before inoculation; assay type: functional; summary of the method: as §1
Podosphaera macularis [4] = assay: Antifungal activity against Sphaerotheca humuli assessed as diseased fruits in strawberry powdery mildew at 4000 fold dilution (reference value: 62.2%); assay type: functional
Summary of the method: (§2)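 Commercial greenhouse trial on strawberry cv. Janghee. Plots were 4 m long, with data taken from the middle 3 m. Sprays applied by hand-held sprayer until runoff, three times at 1-week intervals. Before each spray, ripe fruits were harvested and total and diseased fruits counted. Percentage of diseased fruits given as the mean of three replicates; disease-control percentage calculated relative to untreated control.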

Podosphaera macularis [5] = assay: Antifungal activity against Sphaerotheca humuli assessed as control of strawberry powdery mildew at 4000 fold dilution; assay type: functional; summary of the method: as §2
[6] = Blumeria hordei, read-out: IC50

Row | SMILES | IC50 (Blumeria hordei [1]; [6]) | Activity (Blumeria hordei [3]) | also measured
1 | CC(=O)c1c(C)cc2cccc(O)c2c1O [NEPODIN] | 20 µg/mL (≈ 92.5 µM) | – | –
2 | CO[C@H]1C[C@H](O[C@H]2[C@@H](OC)C[C@H](O[C@H]3CC[C@@]4(C)C(=CC[C@]5(O)[C@@H]4C[C@@H](OC(=O)/C=C/c4ccccc4)[C@@]4(C)[C@]5(O)CC[C@]4(O)C(C)=O)C3)O[C@@H]2C)O[C@@H](C)[C@H]1O[C@H]1C[C@H](OC)[C@H](O[C@H]2C[C@@H](OC)[C@@H](O)[C@H](C)O2)[C@@H](C)O1 [WILFOSIDE K1N] | – | – | IC50 (Blumeria hordei [1]): Not Active
3 | CO[C@H]1C[C@H](O[C@H]2[C@@H](OC)C[C@H](O[C@H]3CC[C@@]4(C)C(=CC[C@]5(O)[C@@H]4C[C@@H](OC(=O)/C=C(\C)C(C)C)[C@@]4(C)[C@]5(O)CC[C@]4(O)C(C)=O)C3)O[C@@H]2C)O[C@@H](C)[C@H]1O[C@H]1C[C@H](OC)[C@H](O[C@H]2C[C@@H](OC)[C@@H](O[C@@H]3O[C@H](CO)[C@@H](O)[C@H](O)[C@H]3O)[C@H](C)O2)[C@@H](C)O1 [WILFOSIDE C1G] | 12.9 µg/mL (≈ 10.5 µM) | >77% | Activity (Blumeria hordei [2]): 78%
4 | CO[C@H]1C[C@H](O[C@H]2[C@@H](OC)C[C@H](O[C@H]3CC[C@@]4(C)C(=CC[C@]5(O)[C@@H]4C[C@@H](OC(=O)/C=C/c4ccccc4)[C@@]4(C)[C@]5(O)CC[C@]4(O)C(C)=O)C3)O[C@@H]2C)O[C@@H](C)[C@H]1O[C@H]1C[C@H](OC)[C@H](O[C@H]2C[C@@H](OC)[C@@H](O[C@@H]3O[C@H](CO)[C@@H](O[C@@H]4O[C@H](CO)[C@@H](O)[C@H](O)[C@H]4O)[C@H](O)[C@H]3O)[C@H](C)O2)[C@@H](C)O1 [WILFOSIDE K1GG] | – | – | IC50 (Blumeria hordei [1]): Not Active
5 | Cc1cc(O)c2c(c1)C(=O)c1cccc(O)c1C2=O [CHRYSOPHANOL] | 4.7 µg/mL (≈ 18.5 µM) | – | –
6 | CO[C@H]1C[C@H](O[C@H]2[C@@H](OC)C[C@H](O[C@H]3CC[C@@]4(C)C(=CC[C@]5(O)[C@@H]4C[C@@H](OC(=O)/C=C(\C)C(C)C)[C@@]4(C)[C@]5(O)CC[C@]4(O)C(C)=O)C3)O[C@@H]2C)O[C@@H](C)[C@H]1O[C@H]1C[C@H](OC)[C@H](O[C@H]2C[C@@H](OC)[C@@H](O[C@@H]3O[C@H](CO)[C@@H](O[C@@H]4O[C@H](CO)[C@@H](O)[C@H](O)[C@H]4O)[C@H](O)[C@H]3O)[C@H](C)O2)[C@@H](C)O1 [WILFOSIDE C1GG] | 28.3 µg/mL (≈ 20.4 µM) | >77% | –
7 | CO[C@H]1C[C@H](O[C@H]2[C@@H](OC)C[C@H](O[C@H]3CC[C@@]4(C)C(=CC[C@]5(O)[C@@H]4C[C@@H](OC(=O)/C=C(\C)C(C)C)[C@@]4(C)[C@]5(O)CC[C@]4(O)C(C)=O)C3)O[C@@H]2C)O[C@@H](C)[C@H]1O[C@H]1C[C@H](OC)[C@H](O[C@H]2C[C@@H](OC)[C@@H](O)[C@H](C)O2)[C@@H](C)O1 [WILFOSIDE C1N] | 3.24 µg/mL (≈ 3.04 µM) | >77% | Activity (Blumeria hordei [2]): 95%
8 | CCCOC/C(=N\c1ccc(Cl)cc1C(F)(F)F)n1ccnc1 [TRIFLUMIZOLE] | – | – | Activity (Podosphaera macularis [4]): 7.2%; Activity (Podosphaera macularis [5]): 89%
9 | NC(=O)OC[C@H](O)[C@@H](O)[C@H](N)C(=O)N[C@H](C(=O)O)[C@H]1O[C@@H](n2cc(CO)c(=O)[nH]c2=O)[C@H](O)[C@@H]1O [POLYOXIN B] | 71.4 µg/mL (≈ 141 µM) | – | –
